Compound activity: PubChem BioAssay, several laboratories
This is one part of a sample in which hits are shown more often than they occur.
Pf gamet viab – late stage P. falciparum gametocyte viability inhibitors, primary screen, ATP luminescence, HTS | P. falciparum stage V gametocytes, 24 h | inhibition, % at 10.9 µM | 0.065% of 150,000 active;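 active = inhibition above the mean plus 3 SD of compounds within the control limits, set per campaign, cut at about 38% in these data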;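 note: 0% = DMSO wells and 100% = medium only without gametocytes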
ROMK mod – ROMK potassium channel modulators, primary screen, cell-based, thallium flux, MLSMR library | ATP-sensitive inward rectifier potassium channel 1 (Homo sapiens), P48048 | Tet-inducible ROMK, thallium flux fluorescence; actives lie on both sides | B-score at 10 µM | 2% of 130,000 active;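 active = signal ratio slope over the read window, or its plate-corrected B-score, at least 3 SD from the plate mean, either direction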;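 note: B-score of the F/F0 ratio slope over 7 to 12 s after thallium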
Target sequence (P48048 whole entry, looked up): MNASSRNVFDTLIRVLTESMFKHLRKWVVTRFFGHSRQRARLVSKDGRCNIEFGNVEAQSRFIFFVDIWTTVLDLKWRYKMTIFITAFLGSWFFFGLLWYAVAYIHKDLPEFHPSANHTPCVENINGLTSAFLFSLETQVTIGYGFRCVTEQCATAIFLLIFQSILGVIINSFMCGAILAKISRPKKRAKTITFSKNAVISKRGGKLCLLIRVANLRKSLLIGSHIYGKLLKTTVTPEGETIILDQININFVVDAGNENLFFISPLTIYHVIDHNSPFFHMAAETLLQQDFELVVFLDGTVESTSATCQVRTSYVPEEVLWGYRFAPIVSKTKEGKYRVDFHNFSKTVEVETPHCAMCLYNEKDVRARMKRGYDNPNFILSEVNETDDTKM
Calb biofilm kill – clotrimazole potentiators killing C. albicans biofilm, primary screen, 4-compound mixtures; C. albicans biofilm persisters + clotrimazole, fluorescence viability; primary screen in compound mixtures of four per well; inhibition, % at 7.6 µM; 0.02% of 120,000 active;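 active = inhibition above 30.3% in the primary screen of four-compound pools, then above 30% when the compound was retested; inconclusive = passed the primary limit but could not be retested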;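 note: compounds exposed to preformed 24 h biofilms for 48 h; 0% = untreated biofilm control and 100% = clotrimazole plus chlorhexidine kill blank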
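Assay system: C. albicans biofilms / Medium: RPMI/MOPS medium, pH 7.0 / Schedule: biofilm formation 24 h, compound exposure 48 h, 37 °C / Measured by: Alamar Blue fluorescence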
ROMK retest – ROMK channel modulator hit retest, confirmation, cell-based, thallium flux, duplicate, resupplied hits. shares compounds with ROMK mod. fluorescence ratio; active compounds read low. normalized thallium flux (F/F0 slope) at 10 µM. 54% of 3,000 active. AID 1917, 2009;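 active = Flux at 10 µM at least 3 SD below or above vehicle control mean in one or both replicates; inconclusive = no clear call, values can overlap the other calls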
Active calls of the source: *; u = inconclusive; x = no result given.

SMILES | Pf gamet viab | ROMK mod | Calb biofilm kill | ROMK retest
Nc1cccc(-c2cn(-c3cc4cc(C#CC5(O)CCCCC5)ccc4oc3=O)nn2)c1 | -5 | x | x | x
COc1cc(C)ccc1S(=O)(=O)N1CCN(C23CC4CC(CC(C4)C2)C3)CC1 | x | -2.9* | x | 0.062*
O=C(Nc1ccccc1-c1ccccc1)NC1CC2CCCC(C1)N2Cc1ccc(F)cc1 (centres undefined) | x | -3 | 7 | x
O=C(NCc1ccco1)c1ccc(=O)[nH]n1 | -11 | -0.34 | x | x
CCCC(=O)N1CCN(c2nc(CC(C)C)c3c(c2C#N)CCC3)CC1 | -6 | -4.2* | x | 0.066*
OCCC1CN(Cc2nc(-c3ccc(F)cc3)cs2)CCN1CCc1ccccc1 (centres undefined) | -26 | -3.9* | 15 | 0.054*
COc1ccc(C=C2c3ccccc3C(=O)c3ccccc32)c(OC)c1 | -1 | 2.8* | 29 | 0.093
O=S(=O)([N-]c1nc2ccccc2nc1-n1cc[n+](Cc2ccccc2)c1)c1ccc(Cl)cc1 | -6 | x | 57 | x
Cn1cc(CN2CCN(c3ccccc3)CC2)c2ccccc21 | x | -5.2* | x | 0.056*
O=c1[nH]c2ccsc2c(=O)n1CCO | 7 | x | 26 | x
COCCC(C(=O)Oc1c(C(C)(C)C)cc(C)cc1C(C)(C)C)c1ccccc1 (centres undefined) | -4 | x | x | x
CC(=O)N(c1nnc(-c2ccc(C)cc2)s1)C1CCCC1 | -24 | x | x | x
O=C(NN1CCOCC1)c1cn(-c2ccccc2)nc1-c1cccs1 | 12 | x | 8 | x
COC(=O)C1=C(C)N(CCCC(=O)O)C(=O)NC1c1cccc(OC)c1 (centres undefined) | -8 | x | x | x
O=C(Oc1cccnc1)c1ccc(Cl)c(Cl)c1 | -18 | -5.4* | x | u
CN(C)c1ccc(/C=N/NC(=O)c2ccccc2)cc1 | x | 0.72 | 7 | x
COc1ccc(N/N=C(\C#N)C(N)=O)cc1 | -5 | x | 15 | x
Clc1ccc(C[n+]2cc(-c3ccccc3)n3c2CCCCC3)c(Cl)c1 | x | x | 13 | x
O=S(=O)(/C(=C/c1ccc(C(F)(F)F)cc1)c1nc2ccccc2[nH]1)c1ccccc1 | 28 | -4.3* | 7 | 0.051*
Nc1ccc(S(=O)(=O)Nc2nccc(/C=C/c3ccc(Cl)cc3Cl)n2)cc1 | -4 | x | 13 | x
O=C(NC1CCC(Oc2ccc(C(=O)O)cc2)CC1)NC12CC3CC(CC(C3)C1)C2 (centres undefined) | -2 | x | x | x
CCN(CC)S(=O)(=O)c1ccc(OC)c(NC(=S)Nc2cccc(C)c2C)c1 | 3 | 0.019 | 4 | x
COc1ccc(S(=O)(=O)N(C)CC(=O)NCCC2=CCCCC2)cc1 | x | x | x | 0.069*
C/C(=N/NC(=O)CNc1ccc(Cl)cc1C)c1ccc(C)cc1 | -2 | 12* | 17 | 0.078
Cc1cc(N2CCN(C)CC2)ccc1NC(=O)c1c2c(nc3ccccc13)CCN(Cc1ccccc1)C2 | x | -1.1 | 7 | x
SMILES | Pf gamet viab | ROMK mod | Calb biofilm kill | ROMK retest
COC(=O)c1c(NS(=O)(=O)c2ccc3ccccc3c2)sc2c1CCCC2 | -3 | 2.3 | x | x
CC(C)NC(=O)[C@H](CSCc1ccccc1)N1Cc2ccccc2C1=O | x | -0.13 | 8 | x
CCOc1ccc(CN2CCN(C(=O)c3cccc4ccccc34)CC2)cc1 | -34 | x | x | x
CC(=O)c1c(C)[nH]c(C(=O)OCC(=O)N2c3ccccc3NC(=O)C2(C)C)c1C | -8 | 0.4 | 9 | x
Cc1ccc(SCc2nc(-c3ccncc3)no2)cc1 | -18 | x | x | x
Cc1ccccc1N1C(=S)NC2c3ccccc3OC1(C)C2C(=O)N(C)C (centres undefined) | x | -6.8* | 13 | 0.055*
Cc1ccc(C(=O)O)cc1N=Cc1cc(Br)cc(Br)c1O | x | 5.1* | 13 | 0.11*
O=C(NCCN1CCOCC1)c1ccc2c(c1)N(Cc1ccccc1F)C(=O)c1ccccc1S2 | 4 | -1 | 15 | x
Cc1c(C(=O)Nc2ccncc2)oc2ccccc12 | 1 | x | x | 0.074
CS(=O)(=O)Nc1ccc(C(=O)Nc2ccccc2C(=O)N2CCCC2)cc1 | 23 | x | x | 0.08
CCn1c(=O)[nH]c(=O)c2c(N)c(C(=O)c3cc(F)ccc3F)sc21 | -39 | x | 10 | x
C1=C(c2ccc(-c3ccccc3)cc2)Nc2ncnn2C1c1ccco1 (centres undefined) | 13 | x | x | x
Cc1nn(-c2ccccn2)c2nc(-c3cccs3)cc(C(=O)NCc3ccco3)c12 | x | -0.73 | x | x
O=C(CN1CCN(c2ccc([N+](=O)[O-])cc2)CC1)Nc1ccccn1 | -3 | -3.2* | 6 | 0.054*
